Experimental data published in ChEMBL document CHEMBL3414541, “Discovery of new thienopyrimidinone derivatives displaying antimalarial properties toward both erythrocytic and hepatic stages of Plasmodium” (Eur J Med Chem, 2015).
Calls of active or inactive are those of the source. No cut-off for these calls is given here.

Columns and labels:
HepG2 = assay: (§1) Cytotoxicity against human HepG2 cells assessed as cell viability after 72 hrs by MTT assay; format: cell-based; conditions: hepg2, 72 h
Method in brief: (§2)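 Cells were kept in RPMI with 10% FBS. 5×10^3 cells/well were settled 24 h, then exposed to compound from DMSO (final <0.5%): CHO for 24 h, HepG2 for 72 h, in duplicate. Wells were checked for precipitate. MTT was added for 2 h at 37 °C, formazan dissolved in DMSO, and A570 read (630 nm reference). Viability is % of untreated cells; CC50 from non-linear regression, mean of three experiments.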

Plasmodium falciparum [1] = assay: Antiplasmodial activity against multi-drug resistant Plasmodium falciparum K1 infected in human erythrocytes assessed as parasite growth inhibition after 72 hrs by SYBR Green I dye-based fluorescence assay; format: functional, organism-based
[2] = Selectivity index, ratio of CC50 for human HepG2 cells to IC50 for multi-drug resistant Plasmodium falciparum K1 infected in human erythrocytes
[3] = as §1; format: cell-based; conditions: HepG2 cells; method in brief: as §2
[4] = Cytotoxicity against CHO cells assessed as cell viability after 24 hrs by MTT assay; format: cell-based, Cricetulus griseus; conditions: chinese hamster; method in brief: as §2
[5] = Inhibition of Plasmodium falciparum DHFR after 48 hrs
Method in brief: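 Recombinant S. cerevisiae whose own DHFR is replaced by the P. falciparum DHFR domain was used. 1×10^4 cells were grown in YEPD with compound from DMSO (final <0.5%) at 30 °C for 48 h, in duplicate. Growth was read as A660. IC50 (50% growth inhibition) came from non-linear regression.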

[6] = Genotoxicity in DNA (unknown origin) incubated for 24 hrs in dark condition by methyl green displacement assay
Method in brief: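 DNA-methyl green (4 mg in 20 mL 0.05 M Tris-HCl pH 7.5 with 7.5 mmol/L MgSO4) was shaken 24 h at 37 °C. It was then added to compound from DMSO (final <0.5%). A630 was read, and read again after 24 h at room temperature in the dark. DC50 is the concentration displacing 50% of methyl green.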

[7] = Cytotoxicity against human HepG2 cells expressing CD81 assessed as cell viability after 72 hrs by CellTiter-glo assay; format: cell-based
Plasmodium yoelii = assay: Antiplasmodial activity against liver stage of Plasmodium yoelii 17X NL sporozoites infected in human HepG2 cells expressing CD81 after 48 hrs by DAPI staining-based immunofluorescence analysis; format: functional, organism-based; conditions: HepG2, 48 h
Method in brief: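 HepG2/CD81 cells were grown in D-MEM with 10% FBS. 25×10^3 cells/well went on collagen-coated wells; after 24 h they received compound and 5000 P. yoelii sporozoites together, then were spun 900 × g for 10 min at 4 °C. Treatment was renewed at 3 h and 24 h. At 48 h cells were methanol-fixed, stained with anti-HSP70 immunofluorescence, and parasites counted by microscopy. IC50 is 50% fewer parasites than in 0.5% DMSO controls.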

Salmonella typhimurium [8] = assay: Mutagenicity in Salmonella typhimurium TA100 at 2.5 mM after 1 hr by Ames test in absence of S9 fraction; format: toxicity, organism-based; conditions: salmonella enterica subsp. enterica serovar typhimurium, 2500 µM
Method in brief: (§3)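 Tester strains were grown overnight in nutrient broth. 0.1 mL culture was incubated 1 h at 37 °C with shaking with compound (2.5–25 mM DMSO solutions), with or without 4% S9 mix. Top agar was added and the mix plated on Vogel-Bonner agar. Revertants were counted after 48 h at 37 °C in the dark. A twofold rise over spontaneous revertants counts as mutagenic.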

Salmonella typhimurium [9] = assay: Mutagenicity in Salmonella typhimurium TA97A at 2.5 mM after 1 hr by Ames test in absence of S9 fraction; format: toxicity, organism-based; conditions: salmonella enterica subsp. enterica serovar typhimurium, 2500 µM; method in brief: as §3
Plasmodium falciparum [10] = assay: Antiplasmodial activity against multi-drug resistant Plasmodium falciparum K1 infected in human erythrocytes assessed as depolarization of mitochondrial membrane at IC50 after 20 mins by flow cytometric analysis; format: functional, organism-based
[11] = Selectivity index, ratio of CC50 for human HepG2 cells expressing CD81 to IC50 for liver stage of Plasmodium yoelii 17X NL sporozoites infected in human HepG2 cells expressing CD81; format: functional
Plasmodium falciparum [12] = assay: Antiplasmodial activity against multi-drug resistant Plasmodium falciparum K1 infected in human erythrocytes assessed as parasite growth inhibition after 72 hrs by SYBR Green I dye-based fluorescence assay in presence of ascorbic acid; format: functional, organism-based; conditions: K1, 72 h
Method in brief: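 Same SYBR Green I 72 h growth assay on the K1 strain (2% haematocrit, 1% parasitaemia, 37 °C, 6% CO2/14% O2/80% N2, DMSO <0.5%), with 800 µM ascorbic acid in the medium as radical trap. Duplicates; artesunate as positive control; IC50 derived.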

[13] = Plasmodium falciparum, K1, 72 h, read-out: IC50

SMILES | CC50 at 72 h [3] | IC50 (Plasmodium falciparum [1]; [13]) | other results
CCN(CC)c1nc2cc(-c3ccc(C)cc3)sc2c(=O)[nH]1 | – | – | CC50 (HepG2): ND(Insoluble); IC50 (Plasmodium falciparum [1]): ND(Insoluble)
CC(C)Nc1nc2cc(-c3ccc(Br)cc3)sc2c(=O)[nH]1 | 13.4 µM | 1.7 µM | Ratio CC50/IC50 [2]: 9
CC(C)Nc1nc2cc(-c3ccc(F)cc3)sc2c(=O)[nH]1 | > 25 µM | 0.5 µM | Ratio CC50/IC50 [2]: >66
CC(C)Nc1nc2c(-c3ccc(Cl)cc3)csc2c(=O)[nH]1 | 7.1 µM | > 5 µM | –
COc1cccc2c1C(=O)c1c(O)c3c(c(O)c1C2=O)C[C@@](O)(C(=O)CO)C[C@@H]3O[C@H]1C[C@H](N)[C@H](O)[C@H](C)O1 [DOXORUBICIN] | – | – | CC50 at 24 h [4]: 0.6 µM
CCCCCN(CCCCC)c1nc2cc(-c3ccc(C)cc3)sc2c(=O)[nH]1 | – | – | CC50 (HepG2): ND(Insoluble); IC50 (Plasmodium falciparum [1]): ND(Insoluble)
Cc1ccc(-c2cc3nc(NCC(C)C)[nH]c(=O)c3s2)cc1 | 21.6 µM | > 5 µM | –
CCCCCCNc1nc2cc(-c3ccc(C)cc3)sc2c(=O)[nH]1 | 10.6 µM | > 5 µM | –
CC(C)(C)Nc1nc2cc(-c3ccccc3)sc2c(=O)[nH]1 | 12.5 µM | 1 µM | Ratio CC50/IC50 [2]: 10
Cc1ccccc1-c1cc2nc(NC(C)(C)C)[nH]c(=O)c2s1 | 4 µM | 1.7 µM | Ratio CC50/IC50 [2]: 2
CCc1nc(N)nc(N)c1-c1ccc(Cl)cc1 [PYRIMETHAMINE] | – | – | IC50 [5]: 2.8 µM
CCCCN(C)c1nc2cc(-c3ccc(C)cc3)sc2c(=O)[nH]1 | 3 µM | > 5 µM | –
CC1(C)N=C(N)N=C(N)N1c1ccc(Cl)cc1 [CYCLOGUANIL] | – | – | IC50 [5]: 5 µM
COc1ccc(-c2cc3nc(NC(C)(C)C)[nH]c(=O)c3s2)cc1 | 32.3 µM | > 5 µM | –
CCCNc1nc2cc(-c3ccc(C)cc3)sc2c(=O)[nH]1 | > 62.5 µM | > 5 µM | –
Cc1ccc(-c2ccc3nc(NC(C)(C)C)[nH]c(=O)c3c2)cc1.Cl | 0.49 µM | > 5 µM | Ratio CC50/IC50 [2]: <10.2
COc1cccc2c1C(=O)c1c(O)c3c(c(O)c1C2=O)C[C@@](O)(C(C)=O)C[C@@H]3O[C@H]1C[C@H](N)[C@H](O)[C@H](C)O1 [DAUNORUBICIN] | – | – | DC50 [6]: 1 µM
CC(C)Nc1nc2ccsc2c(=O)[nH]1 | 23.9 µM | > 5 µM | –
Cc1ccc(-c2csc3c(=O)[nH]c(NC(C)C)nc23)cc1 | 8.8 µM | 2.7 µM | Ratio CC50/IC50 [2]: 3
CC(C)Nc1nc2c(-c3ccc(F)cc3)csc2c(=O)[nH]1 | > 15.6 µM | > 5 µM | –
C[C@@H]1CC[C@H]2[C@@H](C)C(=O)O[C@@H]3O[C@@]4(C)CC[C@@H]1[C@]32OO4 [ARTEMISININ] | – | – | CC50 at 72 h [7]: > 10 µM; IC50 (Plasmodium yoelii): > 10 µM
O=C1C(O)=C([C@H]2CC[C@H](c3ccc(Cl)cc3)CC2)C(=O)c2ccccc21 [ATOVAQUONE] | > 15.6 µM | – | CC50 at 72 h [7]: 9.5 µM; IC50 (Plasmodium yoelii): 0.009 µM
CC(C)(C)Nc1nc2ccsc2c(=O)[nH]1 | 8.4 µM | > 5 µM | –
CCCCNc1nc2cc(-c3ccc(C)cc3)sc2c(=O)[nH]1 | 6 µM | > 5 µM | –
CCC(CC)Nc1nc2cc(-c3ccc(C)cc3)sc2c(=O)[nH]1 | 101 µM | > 5 µM | –
Cc1cccc(-c2cc3nc(NC(C)(C)C)[nH]c(=O)c3s2)c1 | 14.1 µM | 3.6 µM | Ratio CC50/IC50 [2]: 3

SMILES | CC50 at 72 h [3] | IC50 (Plasmodium falciparum [1]; [13]) | other results
[N-]=[N+]=[N-].[Na+] [SODIUM AZIDE] | – | – | Activity (Salmonella typhimurium [8]): Toxic; Activity (Salmonella typhimurium [9]): Toxic
Cc1ccc(-c2cc3nc(NC(C)C)[nH]c(=O)c3s2)cc1 | – | – | Activity (Plasmodium falciparum [10]): inactive
CCN(CCCl)CCCNc1c2ccc(Cl)cc2nc2ccc(OC)cc12 | – | – | Activity (Salmonella typhimurium [8]): Toxic; Activity (Salmonella typhimurium [9]): Toxic
Cc1ccc(-c2cc3nc(NC(C)(C)C)[nH]c(=O)c3s2)cc1 | – | – | Activity (Plasmodium falciparum [10]): inactive
Cc1ccc(-c2cc3nc(NC(C)c4ccccc4)[nH]c(=O)c3s2)cc1 (stereo not given) | 9.2 µM | > 5 µM | –
CC(C)(C)Nc1nc2cc(-c3ccc(Cl)cc3)sc2c(=O)[nH]1 | – | – | Activity (Plasmodium falciparum [10]): inactive
Cc1ccc(-c2cc3nc(N)[nH]c(=O)c3s2)cc1 | – | – | CC50 (HepG2): ND(Insoluble); IC50 (Plasmodium falciparum [1]): ND(Insoluble)
Cc1ccc(-c2cc3nc(NCc4ccccc4Cl)[nH]c(=O)c3s2)cc1 | 32.6 µM | > 5 µM | –
CC(C)(C)Nc1nc2cc(-c3ccc(F)cc3)sc2c(=O)[nH]1 | 5.1 µM | > 5 µM | –
COc1ccc(-c2csc3c(=O)[nH]c(NC(C)C)nc23)cc1 | 27.8 µM | > 5 µM | –
CC(C)(C)Nc1nc2c(-c3ccc(F)cc3)csc2c(=O)[nH]1 | 2.3 µM | > 5 µM | –
COc1cc(NC(C)CCCN)c2ncccc2c1 (stereo not given) [PRIMAQUINE] | – | – | CC50 at 72 h [7]: 6.1 µM; Ratio CC50/IC50 [11]: 5.3; IC50 (Plasmodium yoelii): 1.16 µM
Cc1ccc(-c2ccc3c(=O)[nH]c(NC(C)(C)C)nc3c2)cc1 | 0.98 µM | > 5 µM | Ratio CC50/IC50 [2]: <5.1
CC(C)(C)Nc1nc2cc(-c3ccc(Br)cc3)sc2c(=O)[nH]1 | 1.4 µM | > 5 µM | –
Cc1ccc(-c2csc3c(=O)[nH]c(NC(C)(C)C)nc23)cc1 | 1.4 µM | > 5 µM | –
CC(C)Nc1nc2c(-c3ccc(Br)cc3)csc2c(=O)[nH]1 | 6.5 µM | > 5 µM | –
CCCN(CCC)c1nc2cc(-c3ccc(C)cc3)sc2c(=O)[nH]1 | – | – | CC50 (HepG2): ND(Insoluble); IC50 (Plasmodium falciparum [1]): ND(Insoluble)
CCCCCNc1nc2cc(-c3ccc(C)cc3)sc2c(=O)[nH]1 | 4.2 µM | > 5 µM | –
C[C@H]1[C@H](OC(=O)CCC(=O)O)O[C@@H]2O[C@@]3(C)CC[C@H]4[C@H](C)CC[C@@H]1[C@@]24OO3 [ARTESUNATE] | – | – | IC50 (Plasmodium falciparum [12]): 0.7 µM
C[C@H]1c2cccc(O)c2C(=O)C2=C(O)[C@]3(O)C(=O)C(C(N)=O)=C(O)[C@@H](N(C)C)[C@@H]3[C@@H](O)[C@@H]21.O [DOXYCYCLINE] | – | – | Ratio CC50/IC50 [2]: 4
CC(C)Nc1nc2cc(-c3ccc(Cl)cc3)sc2c(=O)[nH]1 | > 15.6 µM | 0.6 µM | Ratio CC50/IC50 [2]: >26
CCCCCCCNc1nc2cc(-c3ccc(C)cc3)sc2c(=O)[nH]1 | 6.8 µM | > 5 µM | –
COc1ccc(-c2cc3nc(NC(C)C)[nH]c(=O)c3s2)cc1 | 27.1 µM | 0.5 µM | Ratio CC50/IC50 [2]: 136
CCCCN(CCCC)c1nc2cc(-c3ccc(C)cc3)sc2c(=O)[nH]1 | – | – | CC50 (HepG2): ND(Insoluble); IC50 (Plasmodium falciparum [1]): ND(Insoluble)
CCCCCCC(C)Nc1nc2cc(-c3ccc(C)cc3)sc2c(=O)[nH]1 (stereo not given) | 19.4 µM | > 5 µM | –
